{"source": "ChEMBL document CHEMBL2074148", "about": "“Interaction of human and rat organic anion transporter 2 with various cephalosporin antibiotics” (Eur J Pharmacol, 2003)", "molecules": {"B1": {"name": "Solute carrier family 22 member 7 (Rattus norvegicus) (protein)", "chain": "MGFEDLLDKVGGFGPFQLRNLVLMALPRMLLPMHFLLPVFMAAVPAHHCALPGAPANLSHQDLWLEAHLPRETDGSFSSCLRFAYPQTVPNVTLGTEVSNSGEPEGEPLTVPCSQGWEYDRSEFSSTIATEWDLVCQQRGLNKITSTCFFIGVLVGAVVYGYLSDRFGRRRLLLVAYVSSLVLGLMSAASINYIMFVVTRTLTGSALAGFTIIVLPLELEWLDVEHRTVAGVISTVFWSGGVLLLALVGYLIRSWRWLLLAATLPCVPGIISIWWVPESARWLLTQGRVEEAKKYLLSCAKLNGRPVGEGSLSQEALNNVVTMERALQRPSYLDLFRTSQLRHISLCCMMVWFGVNFSYYGLTLDVSGLGLNVYQTQLLFGAVELPSKIMVYFLVRRLGRRLTEAGMLLGAALTFGTSLLVSLETKSWITALVVVGKAFSEAAFTTAYLFTSELYPTVLRQTGLGLTALMGRLGASLAPLAALLDGVWLLLPKVAYGGIALVAACTALLLPETKKAQLPETIQDVERKSTQEEDV"}}, "type_in_all_cases": "functional, cell-based", "key": {"[1]": {"target": "T1, Solute carrier family 22 member 7 (Homo sapiens, UniProt Q9Y694)", "T1 sequence (Q9Y694 whole entry)": "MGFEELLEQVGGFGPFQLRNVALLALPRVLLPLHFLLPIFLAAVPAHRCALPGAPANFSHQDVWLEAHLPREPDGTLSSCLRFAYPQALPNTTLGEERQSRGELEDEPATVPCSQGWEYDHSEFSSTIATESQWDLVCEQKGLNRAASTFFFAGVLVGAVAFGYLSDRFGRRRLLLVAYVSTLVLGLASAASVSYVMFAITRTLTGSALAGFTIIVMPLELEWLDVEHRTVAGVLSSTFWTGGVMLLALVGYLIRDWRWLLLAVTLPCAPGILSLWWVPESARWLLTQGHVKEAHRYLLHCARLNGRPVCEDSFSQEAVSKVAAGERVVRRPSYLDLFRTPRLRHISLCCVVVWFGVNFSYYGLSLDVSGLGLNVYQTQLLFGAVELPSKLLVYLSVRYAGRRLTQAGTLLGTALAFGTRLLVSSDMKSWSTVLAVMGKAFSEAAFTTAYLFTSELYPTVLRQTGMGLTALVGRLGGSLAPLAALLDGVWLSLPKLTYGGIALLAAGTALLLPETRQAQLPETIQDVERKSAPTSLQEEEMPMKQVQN", "experiment": "(§1) TP_TRANSPORTER: inhibition of PGF2alpha in OAT2-S2 cells", "summary_of_the_method": "(§2)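 S2 cells stably expressing human or rat OAT2, seeded at 1 × 10^5 cells/well and grown for 2 days. Washed, then preincubated 10 min at 37 °C in D-PBS (pH 7.4). Uptake of 50 nM [3H]prostaglandin F2α measured at 37 °C with or without various concentrations of cephalosporin: 20 s for human OAT2, 2 min for rat OAT2. Stopped with ice-cold D-PBS; cells lysed in 0.1 N NaOH; scintillation counting.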"}, "[2]": {"target": "T2, Solute carrier family 22 member 7 (Rattus norvegicus, UniProt Q5RLM2)", "T2 sequence (Q5RLM2 whole entry)": "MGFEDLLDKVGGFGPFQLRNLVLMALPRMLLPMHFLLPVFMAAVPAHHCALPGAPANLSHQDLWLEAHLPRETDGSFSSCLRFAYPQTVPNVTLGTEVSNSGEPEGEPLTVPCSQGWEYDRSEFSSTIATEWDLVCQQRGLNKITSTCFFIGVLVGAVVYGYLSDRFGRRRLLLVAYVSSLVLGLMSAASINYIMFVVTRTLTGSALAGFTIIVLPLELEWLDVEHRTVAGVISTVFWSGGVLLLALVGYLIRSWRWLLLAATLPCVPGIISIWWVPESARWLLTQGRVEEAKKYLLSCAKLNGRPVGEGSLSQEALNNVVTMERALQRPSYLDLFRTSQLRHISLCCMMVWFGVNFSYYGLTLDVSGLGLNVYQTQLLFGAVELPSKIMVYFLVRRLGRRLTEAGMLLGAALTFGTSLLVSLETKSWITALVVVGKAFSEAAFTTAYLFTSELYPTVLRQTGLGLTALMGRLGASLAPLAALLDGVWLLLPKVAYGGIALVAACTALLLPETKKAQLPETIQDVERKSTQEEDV", "experiment": "as §1", "summary_of_the_method": "as §2"}, "[3]": {"target": "T3, Solute carrier family 22 member 11 (Homo sapiens, UniProt Q9NSA0)", "T3 sequence (Q9NSA0 whole entry)": "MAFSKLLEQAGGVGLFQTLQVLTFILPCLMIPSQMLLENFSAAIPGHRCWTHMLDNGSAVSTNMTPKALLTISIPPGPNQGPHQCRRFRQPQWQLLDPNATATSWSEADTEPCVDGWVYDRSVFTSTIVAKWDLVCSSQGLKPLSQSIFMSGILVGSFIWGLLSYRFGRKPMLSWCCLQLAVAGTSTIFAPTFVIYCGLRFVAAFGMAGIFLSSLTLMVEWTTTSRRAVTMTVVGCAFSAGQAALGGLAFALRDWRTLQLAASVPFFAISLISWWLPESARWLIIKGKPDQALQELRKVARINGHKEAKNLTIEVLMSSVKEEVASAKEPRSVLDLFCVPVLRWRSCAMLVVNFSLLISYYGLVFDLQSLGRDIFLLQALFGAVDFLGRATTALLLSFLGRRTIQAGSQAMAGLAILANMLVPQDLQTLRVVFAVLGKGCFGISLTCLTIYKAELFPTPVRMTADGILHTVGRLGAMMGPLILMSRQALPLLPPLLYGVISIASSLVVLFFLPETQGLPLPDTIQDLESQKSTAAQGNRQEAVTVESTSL", "experiment": "TP_TRANSPORTER: cell viability in OAT4-S2 cells", "summary_of_the_method": "(§3)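 S2 cells stably transfected with the human OAT (pcDNA3.1), alongside mock-transfected controls, were seeded at 1 × 10^5 cells/well and cultured for 2 days. Cells were then exposed to 5 mM cephalosporin, with or without 1 mM probenecid, at 33 °C for 24 h. MTT was added for a further 4 h at 33 °C. Cells were solubilized in isopropanol/HCl and OD read at 570 nm (630 nm reference). Four determinations; mean ± S.E.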"}, "[4]": {"target": "T4, Organic anion transporter 3 (Homo sapiens, UniProt Q8TCC7)", "T4 sequence (Q8TCC7 whole entry)": "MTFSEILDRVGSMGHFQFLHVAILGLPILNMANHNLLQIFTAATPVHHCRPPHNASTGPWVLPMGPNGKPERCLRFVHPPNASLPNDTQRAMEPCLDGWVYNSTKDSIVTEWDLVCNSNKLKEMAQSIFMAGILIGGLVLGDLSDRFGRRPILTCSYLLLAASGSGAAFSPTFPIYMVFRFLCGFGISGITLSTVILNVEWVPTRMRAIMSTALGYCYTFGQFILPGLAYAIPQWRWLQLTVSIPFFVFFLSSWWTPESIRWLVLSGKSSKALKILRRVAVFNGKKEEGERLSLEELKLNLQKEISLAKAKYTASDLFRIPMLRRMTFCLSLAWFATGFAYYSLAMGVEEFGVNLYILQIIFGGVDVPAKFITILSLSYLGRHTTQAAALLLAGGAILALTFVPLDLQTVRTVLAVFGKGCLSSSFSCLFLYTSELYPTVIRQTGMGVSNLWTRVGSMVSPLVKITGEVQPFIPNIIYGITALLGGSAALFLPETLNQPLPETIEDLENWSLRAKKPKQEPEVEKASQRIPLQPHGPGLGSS", "experiment": "TP_TRANSPORTER: cell viability in OAT3-S2 cells", "summary_of_the_method": "as §3"}, "[5]": {"substrate": "CCCCC[C@H](O)/C=C/[C@@H]1[C@@H](C/C=C\\CCCC(=O)O)[C@@H](O)C[C@H]1O", "experiment": "TP_TRANSPORTER: uptake in OAT2-S2 cells"}}}
{"molecule": "Cn1nnnc1SCC1=C(C(=O)O)N2C(=O)[C@@H](NC(=O)[C@H](O)c3ccccc3)[C@H]2SC1", "note": "[CEFAMANDOLE]", "values": [{"measurement": "IC50", "setting": "[1]", "result": 1570, "unit": "µM"}, {"measurement": "IC50", "setting": "[2]", "result": 3180, "unit": "µM"}]}
{"molecule": "CCN1CCN(C(=O)N[C@@H](C(=O)N[C@@H]2C(=O)N3C(C(=O)O)=C(CSc4nnnn4C)CS[C@H]23)c2ccc(O)cc2)C(=O)C1=O", "note": "[CEFOPERAZONE]", "values": [{"measurement": "IC50", "setting": "[1]", "result": 1330, "unit": "µM"}, {"measurement": "IC50", "setting": "[2]", "result": 1620, "unit": "µM"}]}
{"molecule": "CO/N=C(\\C(=O)N[C@@H]1C(=O)N2C(C(=O)O)=C(COC(C)=O)CS[C@H]12)c1csc(N)n1", "note": "[CEFOTAXIME]", "values": [{"measurement": "IC50", "setting": "[1]", "result": 4680, "unit": "µM"}, {"measurement": "IC50", "setting": "[2]", "result": "> 5000", "unit": "µM"}]}
{"molecule": "O=C(Cc1cccs1)N[C@@H]1C(=O)N2C(C(=O)[O-])=C(C[n+]3ccccc3)CS[C@H]12", "note": "[CEPHALORIDINE]", "values": [{"measurement": "Activity", "setting": "[3]", "result": "substrate []"}, {"measurement": "Activity", "setting": "[4]", "result": "substrate []"}, {"measurement": "IC50", "setting": "[1]", "result": 4480, "unit": "µM"}, {"measurement": "IC50", "setting": "[2]", "result": "> 5000", "unit": "µM"}]}
{"molecule": "CC(=O)OCC1=C(C(=O)O)N2C(=O)[C@@H](NC(=O)Cc3cccs3)[C@H]2SC1", "note": "[CEPHALOTHIN]", "values": [{"measurement": "IC50", "setting": "[1]", "result": 1410, "unit": "µM"}, {"measurement": "IC50", "setting": "[2]", "result": 1500, "unit": "µM"}]}
{"molecule": "B1", "values": [{"measurement": "Km", "setting": "[5]", "result": 0.414, "unit": "µM"}]}
